High-throughput results from PubChem.
Jurkat tox 60K – cytotoxic compounds reducing Jurkat cell viability. Jurkat E6.1 viability, ATP luminescence, 48 h. inhibition, % at 4 µM. hit rate 1.2% among 56,000. AID 463;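 active = inhibition above the mean inhibition of all tested compounds plus 3 SD, cut at about 28% in these data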
SF1 activator – activates the human nuclear receptor SF-1; CHO-K1 Gal4-SF-1 LBD luciferase reporter; % increase over DMSO SF-1-specific signal; activation, % at 10 µM; Q13285; hit rate 1.9% among 65,000;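 active = activation above the mean activation of all tested compounds plus 3 SD, cut at about 50% in these data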
Target sequence (Q13285 whole entry, looked up, the tested form may be a part): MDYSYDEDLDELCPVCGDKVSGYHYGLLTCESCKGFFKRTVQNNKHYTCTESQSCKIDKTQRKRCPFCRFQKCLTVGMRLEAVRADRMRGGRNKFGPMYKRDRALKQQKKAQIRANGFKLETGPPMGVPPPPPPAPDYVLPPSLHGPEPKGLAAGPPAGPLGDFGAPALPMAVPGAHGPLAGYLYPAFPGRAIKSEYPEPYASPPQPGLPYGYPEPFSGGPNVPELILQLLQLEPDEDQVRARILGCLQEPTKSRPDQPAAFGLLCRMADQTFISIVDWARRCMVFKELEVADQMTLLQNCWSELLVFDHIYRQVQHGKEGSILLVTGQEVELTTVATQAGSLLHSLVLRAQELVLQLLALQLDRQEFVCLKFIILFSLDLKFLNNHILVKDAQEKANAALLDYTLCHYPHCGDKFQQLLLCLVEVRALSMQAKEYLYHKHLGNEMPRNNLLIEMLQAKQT
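Test system: transient Gal4-SF-1 LBD reporter, CHO-K1; Amount: 4,000 CHO-K1 cells per well; Doses: 10 µM only; Timing: compound exposure 20 h at 37 °C; Signal: luciferase light emission; Read-out basis: percent activation relative to DMSO median and mock-transfected background; Control set: DMSO negative control and −SF1 background wells; Replicates: one test per compound.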
HEK293 NFkB inh – inhibitors of the PMA/ionomycin-induced NF-kB reporter in HEK293 cells | HEK-293 NF-kB luciferase reporter, luminescence | inhibition, % at 3 µM | hit rate 0.21% among 62,000 | AID 465;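 active = inhibition above the mean of all tested compounds plus 3 SD, cut at about 40% in these data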;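 also: 0% = stimulated DMSO wells and 100% = 10 µM reference inhibitor 5653914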
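System: NF-kB luciferase reporter HEK-293 cells | Replication: Single test | Control set: DMSO vs reference inhibitor | Evaluation: % inhibition | Schedule: 1 h pretreatment, 16 h stimulation, 37 °C | Probe or stimulus: PMA with ionomycin | Compound dosing: One dose, 3 µM | Detection: Luciferase luminescence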
RORa activator – activators of human nuclear receptor RORA | P35398 | AID 560 | hit rate 1.5% among 65,000 | CHO-K1 Gal4-RORA LBD luciferase reporter, luminescence; percent increase over mock-subtracted basal signal | activation, % at 10 µM;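 active = activation above the mean of all tested compounds plus 3 SD, cut at about 49% in these data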;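 also: 0% = DMSO-treated RORA cells and 100% = added signal equal to DMSO minus mock-transfected cells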
MT1-MMP txn act – MT1-MMP promoter transcription activation; activation factor at 10 µM; hit rate 0.16% among 86,000; HT1080 MT1-MMP promoter luciferase reporter, luminescence, overnight; stronger effect = higher value; AID 750;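 active = activation factor of at least 2 for MT1-MMP transcription at 10 µM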
An asterisk follows results filed as active; · = no result shown. The list is not random: actives were taken first. Their share in the collection is about 2.8%.

SMILES	Jurkat tox 60K	SF1 activator	HEK293 NFkB inh	RORa activator	MT1-MMP txn act
CCc1c(C)nc2ncnn2c1N1CCCC(C(=O)Nc2ccc(NC(C)=O)cc2)C1 (centres undefined)	·	·	·	·	1.1
O=C(Nc1nnc(Cc2ccccc2)s1)c1cccs1	10	81*	-2	23	1.3
O=C(Nc1ccc2c(c1)OCO2)c1c(Cl)nc2sccn12	·	66*	-36	48	1.3
Cc1ccc(-c2nc(-c3cccnc3)no2)c(C)c1	-4	45	-43	26	0.8
CCCC(C)c1nnc(NC(=O)CS(=O)(=O)Cc2ccccc2)s1 (centres undefined)	·	·	·	·	1.5
O=C(NCc1cccs1)c1cc(-c2ccccc2)on1	0	42	-16	38	1.1
Cc1ccc(SCCC(=O)N2CCCC2)cc1	3	20	12	-9	1.3
CCSc1nnc2c(n1)[nH]c1c(C)cccc12	21	40	-8	64*	1.6
Cc1ccc(CCNC(=O)C2CCN(S(=O)(=O)N3CCC4(CC3)OCCO4)CC2)cc1	-1	-2	5	5	1.1
c1ccc(-c2nnc(-c3cccc(-c4nnc(-c5ccccc5)o4)c3)o2)cc1	-6	-9	14	18	1.1
CCN(C(=O)c1cnc(N2CCN(c3ncccn3)CC2)c2ccccc12)c1cccc(Cl)c1	17	13	20	6	1.2
O=C(Nc1nc(-c2ccc(S(=O)(=O)N3CCCCCC3)cc2)cs1)c1cccs1	29*	5	12	7	0.9
Cc1ccc(SCCC(=O)N2CCOCC2)cc1	-2	47	0	51*	1.4
O=C(Nc1ccc2c(c1)OCO2)c1c(F)c(F)c(F)c(F)c1F	0	-2	1	-10	1
Cc1cc(C(=O)Nc2sc3c(c2C#N)CCC(C)C3)no1 (centres undefined)	12	97*	-38	53*	0.8
Cn1c(SCC(=O)c2ccccc2)nnc1-c1cnccn1	9	61*	4	30	1.7
Cn1c(-n2c(CCN3C(=O)c4ccccc4C3=O)nc3ccccc3c2=O)nc2ccccc21	1	16	14	57*	1.4
O=C(O)c1ccccc1OCCOc1ccccc1	·	-1	7	-2	1.1
Fc1cc(F)c2nc(N3CCCCC3)sc2c1	-3	65*	-7	32	1.7
Clc1ccc(-n2ncc3c(NCC4CCCO4)ncnc32)cc1 (centres undefined)	8	122*	-38	96*	0.6
COc1cccc(C(=O)Nc2cccc(-c3nnc(-c4ccccc4)o3)c2)c1	4	92*	20	13	1
NC(=O)c1ccccc1OCC(=O)NS(=O)(=O)c1ccc(Cl)cc1	·	·	·	·	1.1
O=C(Nc1ccn(-c2ccccc2)n1)c1ccc(S(=O)(=O)N2CCCCCC2)cc1	34*	-2	15	-4	1
CCCSc1nnc(Sc2nnnn2-c2ccccc2)s1	98*	1	27	-10	0.7
Cc1csc(NC(=O)c2sc3nc(-c4cccs4)ccc3c2N)n1	-7	50*	54*	38	0.6
SMILES	Jurkat tox 60K	SF1 activator	HEK293 NFkB inh	RORa activator	MT1-MMP txn act
CC(Oc1ccc(Cl)cc1)C(=O)NCCCn1ccnc1 (centres undefined)	·	·	·	·	1.1
COc1ccc(NS(=O)(=O)c2ccc(NS(=O)(=O)c3ccc(SC)cc3)cc2)c(OC)c1	·	·	·	·	1.1
CCNc1nc(SCc2ccccc2)nc(N2CCOCC2)n1	-2	1	18	-8	1
Cc1ccc(-n2c(C)cc(C(=O)COC(=O)c3c(C)noc3C)c2C)cc1	21	79*	-14	2	1.3
O=C(NCCN1CCOCC1)NC1(C(F)(F)F)Oc2ccc(Cl)cc2O1 (centres undefined)	80*	-29	16	-18	1.1
CCN(c1ccccc1)S(=O)(=O)c1ccc(OC)c(OC)c1	·	·	·	·	0.9
CC(=O)Nc1c(O)nc(SCC(=O)Nc2ccc(C(C)=O)cc2)[nH]c1=O	-9	50*	7	58*	1.7
O=C(CN1CCN(c2ccccn2)CC1)Nc1ccc(Oc2ccccc2)cc1	2	6	14	-6	1.1
CC(C)Oc1ccccc1C1CC(=O)Nc2cc3c(cc21)OCO3 (centres undefined)	97*	-43	26	-10	0.5
COc1ccc(Cc2nc(-c3ccccn3)no2)cc1	·	·	·	·	1.6
O=C(Nc1ccc(S(=O)(=O)NCc2ccccc2)cc1)c1ccc(Br)o1	·	·	·	·	0.9
CCOC(=O)C1CCN(C(c2cccnc2)c2c(NC(=O)c3ccco3)sc(C)c2C)CC1 (centres undefined)	34*	0	9	-2	1.5
Cc1ccc(NC(=O)Nc2ccc(F)cc2)nc1	-2	83*	-10	25	1.8
CCOC(=O)c1cc(-c2ccccc2)sc1N	-4	31	2	28	1.6
